# Screening results deposited in PubChem by several laboratories.
# Only some compounds are listed: those with a hit (about 2.1% of all), similar ones and a draw of the others.
# Apaf-1 inh = inhibitors of human Apaf-1 apoptosome, primary screen, biochemical, DEVD-Rh110 fluorescence, uHTS; inhibition, % at 20 µM; Apoptotic protease-activating factor 1 (Homo sapiens), O14727; AID 489030, 2010; 0.71% of 330,000 active; reconstituted apoptosome caspase-3 activity; active = inhibition of at least 40% at 20 µM;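 also: plate controls were DMSO wells for no effect and DEVD-CHO caspase inhibitor wells for full effect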
#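 detection = Rh110 fluorescence intensity | test system = biochemical Apaf-1 apoptosome reconstitution | also added = cytochrome c and DEVD-Rh110 substrate | schedule = 30 min plus 50 min, RT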
# TDP2 absorb = human TDP2 enzyme inhibitors, primary screen, biochemical, epi absorbance, recombinant enzyme. T5PNP hydrolysis, p-nitrophenol absorbance 415 nm. inhibition, % at 12.8 µM. 0.34% of 370,000 active. Tyrosyl-DNA phosphodiesterase 2 (Homo sapiens), O95551;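 active = inhibition above the mean of all tested compounds plus 3 SD, set per campaign, cut at about 25% in these data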;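 also: 0% = DMSO with enzyme and 100% = buffer with substrate but no TDP2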
#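 System: recombinant human TDP2 / Amount: 120 nM TDP2 per well / Also added: 5 mM T5PNP chromogenic substrate / Doses: 12.8 µM single point, 1% DMSO / Incubation: 2 h at 37 °C / Detection: p-Nitrophenol epi absorbance / Evaluation: % inhibition relative to enzyme-containing and enzyme-free wells / Repeats: singlicate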
# PP1 inh = PP1-alpha phosphatase inhibitors, primary screen, counter-screen for PP5 inhibitor project, biochemical, fluorescence, OMFP substrate, single point. 0.9% of 320,000 active. purified PP1alpha. Serine/threonine-protein phosphatase PP1-alpha catalytic subunit (Homo sapiens), P62136. AID 2235, 2010. inhibition, % at 6.7 µM;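 active = inhibition above the mean inhibition of all tested compounds plus 3 SD, computed separately for each screening campaign, cut at about 15% in these data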
# GSTO1 counter = inhibitors of recombinant GSTO1, primary screen, counter-screen for RBBP9 inhibitor project, biochemical, fluorescence polarization | activity-based probe fluorescence polarization | inhibition, % at 5.96 µM | 1.1% of 300,000 active;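 active = inhibition above the campaign mean inhibition plus 3 SD, cut at about 35% in these data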;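 also: 0% = GSTO1-1 with DMSO and 100% = wells lacking GSTO1-1 enzyme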
# Target sequence (P78417 whole entry, looked up): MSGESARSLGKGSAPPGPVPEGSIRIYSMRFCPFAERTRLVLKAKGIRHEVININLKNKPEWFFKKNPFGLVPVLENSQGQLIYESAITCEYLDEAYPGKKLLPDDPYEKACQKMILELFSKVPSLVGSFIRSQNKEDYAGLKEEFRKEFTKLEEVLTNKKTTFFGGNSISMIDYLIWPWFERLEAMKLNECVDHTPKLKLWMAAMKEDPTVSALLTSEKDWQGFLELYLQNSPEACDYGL
# PP5 inh = PP5 phosphatase inhibitors, primary screen, biochemical, fluorescence; purified PP5c, OMFP substrate fluorescence; inhibition, % at 6.7 µM; 0.18% of 320,000 active;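 active = inhibition above the campaign's mean inhibition across all tested compounds plus 3 SD, cut at about 9.5% in these data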;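 also: 0% = DMSO only and 100% = 100 µM cantharidin control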
# Target sequence (P53041 whole entry, looked up): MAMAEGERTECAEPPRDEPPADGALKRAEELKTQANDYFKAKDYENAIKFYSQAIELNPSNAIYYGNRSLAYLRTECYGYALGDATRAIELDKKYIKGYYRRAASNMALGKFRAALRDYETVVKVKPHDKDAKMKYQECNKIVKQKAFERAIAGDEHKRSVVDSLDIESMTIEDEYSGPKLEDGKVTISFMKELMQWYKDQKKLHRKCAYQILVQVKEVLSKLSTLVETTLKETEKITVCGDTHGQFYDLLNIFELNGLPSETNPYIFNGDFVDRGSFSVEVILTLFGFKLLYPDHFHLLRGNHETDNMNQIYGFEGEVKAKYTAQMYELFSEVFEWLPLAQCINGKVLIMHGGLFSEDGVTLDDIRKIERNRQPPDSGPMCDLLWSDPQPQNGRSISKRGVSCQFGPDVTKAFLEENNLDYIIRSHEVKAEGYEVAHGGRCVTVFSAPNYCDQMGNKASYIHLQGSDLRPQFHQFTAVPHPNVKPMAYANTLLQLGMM
# Apaf-1 inh conf2 = Apaf-1 inhibitors, single-dose retest, confirmation, biochemical, fluorescence, DEVD-Rh110, 20 µM | shares compounds with Apaf-1 inh | reconstituted apoptosome, caspase-3 DEVD-Rh110 fluorescence | inhibition, % at 20 µM | 25% of 1,800 active | AID 504614, 2011;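 active = mean inhibition of at least 40% at 20 µM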;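 also: plate controls were DMSO wells for no effect and DEVD-CHO caspase inhibitor control wells for full effect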
# Rh110 quench = Rh110 fluorescence interference by putative Apaf-1 inhibitors, confirmation, artefact control for Apaf-1 inhibitor project, biochemical, 20 µM | quenched caspase reaction | 1,800 tested, under 10 active | activation (fluorescence interference), % at 20 µM | shares compounds with Apaf-1 inh;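 active = signal rise of 40% or more at 20 µM, treated as a fluorescence artifact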
# Fluor interf inh = fluorescence interference of Apaf-1 inhibitor hits, dose response, artefact control for Apaf-1 inhibitor project | shares compounds with Apaf-1 inh | fluorescence interference counterscreen, Apaf-1 assay format | IC50, µM | 460 tested, under 10 active | AID 588538, 2011; call rule not given here
# An asterisk follows results filed as active; / = not tested or not shown; ! = a repeat was not active.
SMILES,Apaf-1 inh,TDP2 absorb,PP1 inh,GSTO1 counter,PP5 inh,Apaf-1 inh conf2,Rh110 quench,others
COc1ccc(Cn2nc(-c3ccccc3)c(N3CCCCC3)cc2=O)cc1,46.3*,-0.3,-0.5,5.5,1.9,16.6,9.8,
CCCCN1CCS(=O)(=O)N(Cc2cn(Cc3cccc(Cl)c3)nn2)C(C(=O)OC)C1 (centres undefined),/,1.7,/,/,/,/,/,
S=C(NCCc1c[nH]c2ccccc12)NC1CCCC1,-3.6,1.5,0.3,-0.8,5.4,/,/,
Cc1cc(O)c(C(C)C)cc1N=Cc1cc([N+](=O)[O-])ccc1O,44.5*,-2.0,2.0,26.6,-0.3,7.4,0.9,
O=C1C(Cl)=C(N2CCCCC2)C(=O)C(Cl)=C1c1cnc(N2CCCCC2)s1,47.7*,/,/,/,/,25.5,6.4,
Cc1ccc(N2CCN(S(=O)(=O)c3cccs3)CC2C)cc1 (centres undefined),62.2*,-1.7,7.1,5.2,4.0,15.0,8.7,
O=[N+]([O-])c1ccccc1N/N=C\c1ccccc1Cl,4.4,8.8,3.1,-2.0,4.2,/,/,
Cc1ccc(S(=O)(=O)N2CCN(C(=O)c3ccc4c(c3)OCO4)CC2)cc1,13.3,-5.3,0.3,8.5,0.8,/,/,
CCOC(=O)N1CCN(c2cc(NCCC(=O)O)c3c4c(onc24)-c2ccccc2C3=O)CC1,75.2*,/,6.6,59.8*,4.7,53.6*,-7.7,Fluor interf inh=6.25*
O=C(c1cc(F)ccc1F)N1CCCC(c2nc(-c3cccs3)no2)C1 (centres undefined),/,0.2,/,/,/,/,/,
COc1ccc(C2CC(=O)C(c3ccc(C(F)(F)F)cc3)=CN2Cc2ccccc2)cc1 (centres undefined),/,-5.5,/,/,/,/,/,
CC/C(=C(\c1ccccc1)c1ccc(OCCN(C)C)cc1)c1ccccc1,72.2*,-3.9,17.2*!,1.0,3.5,25.2,8.4,
O=C(Nc1ccc(F)cc1)OCc1cn(Cc2cccc(F)c2)nn1,/,6.6,/,/,/,/,/,
NC1(C#Cc2ccc3c(=O)c4ccccc4sc3c2)CCCCC1,60.1*,1.1,/,/,/,22.9,0.6,
COc1cccc(N=Nc2c(N)[nH][nH]c2=O)c1,2.7,3.1,0.1,0.9,-0.9,/,/,
COC1(NC(=O)c2ccccc2)C(C)=CC(=O)C=C1C,1.2,-9.3,3.1,3.1,2.6,/,/,
C[C@@H]1ON(C)[C@H]2C[C@H]3c4[nH]c5c(-c6cccc(Cl)c6)cccc5c4CCN3C(=O)[C@@H]12,/,-4.8,/,/,/,/,/,
C[C@H]1CCCN1c1cccc2c1S(=O)(=O)N1CC[C@H](C1)O2,/,5.9,/,/,/,/,/,
CC1CCN(C(=O)c2ncn3c2C(=O)N[C@H](C)C3)CC1,/,4.4,/,/,/,/,/,
CCN(Cc1ccccc1)S(=O)(=O)c1ccc(C(=O)N(CCCN(C)C)c2nc3cc(C)cc(C)c3s2)cc1,42.0*,3.4,15.8*,0.8,3.6,20.1,5.6,
CN1CCN(C(=O)c2ccc(Cc3cn(C)c4ccccc34)nc2)CC1,/,1.3,/,/,/,/,/,
CC(C)(C)S(=O)N1C[C@@H]2CC(=O)C(CCO)=C2[C@H]1CCO (some centres undefined),/,-0.9,/,/,/,/,/,
Cc1ccc(C=C2C(=O)c3ccccc3C2=O)o1,11.4,10.4,0.8,23.9,1.9,/,/,
O=C1CC(=Nc2ccccc2)NN1c1ccccc1,66.1*,3.5,-1.2,20.1,3.3,18.9,8.0,
COc1ccc2[nH]c(=O)c(CNc3ccccc3OC)cc2c1,50.9*,11.2,4.3,9.3,3.6,42.8*,4.6,Fluor interf inh=>100
SMILES,Apaf-1 inh,TDP2 absorb,PP1 inh,GSTO1 counter,PP5 inh,Apaf-1 inh conf2,Rh110 quench,others
CCOC(=O)CNCCC(=O)c1ccc(Br)cc1,58.4*,-0.1,0.3,-2.2,0.4,9.4,1.1,
COc1ccccc1C(=O)NC(CCSC)C(=O)N1CCC(Cc2ccccc2)CC1 (centres undefined),44.0*,6.0,2.5,-3.1,0.1,29.0,0.2,
CCC[C@@H](CN1CCC[C@H]1CN1C(N)=NC[C@H]1CC(C)C)N1C[C@@H]([C@H](C)CC)N(CCc2ccc(Cl)c(Cl)c2)C1=N,64.0*,-9.2,/,/,/,13.9,4.6,
CSCCC(NC(=O)COc1ccccc1)C(=O)N1CCC(C(N)=O)CC1 (centres undefined),63.7*,-3.7,-0.8,/,-2.0,33.4,4.8,
CC(C)C[C@@H](C(=O)NC1CCN(Cc2ccccc2)CC1)N1C(=O)N2CCc3c([nH]c4ccccc34)[C@@]2(C)C1=O,44.6*,-6.6,-0.2,-5.3,4.1,17.2,-1.4,
CCOC(=O)Nc1ccc(NCc2ccc(F)cc2)nc1N,96.2*,6.8,0.7,12.3,2.1,52.7*,4.0,Fluor interf inh=>100
NC[C@@H]1O[C@H](C23CC4CC(CC(C4)C2)C3)Cc2c1ccc(O)c2O,42.4*,-6.6,1.4,2.3,1.8,3.1,6.5,
NC(=O)CC(NC(=O)c1cccc(Br)c1)c1ccc(N2CCC(N3CCCCC3)CC2)c([N+](=O)[O-])c1 (centres undefined),-5.8,-3.2,-0.1,-1.9,1.0,/,/,
COc1ccccc1C(CNC(=O)CNC(=O)c1ccccc1Cl)N1CCCC1 (centres undefined),61.3*,-9.1,-2.5,/,1.1,43.1*,11.0,Fluor interf inh=>100
Nc1c(C(=O)N/N=C/c2cccnc2)oc2nc(-c3ccco3)cc(-c3ccco3)c12,-12.0,3.5,4.3,9.2,-0.3,/,/,
COCCNC(=O)CN(c1cccc(OC)c1)S(=O)(=O)c1ccc(C)cc1,57.1*,7.0,3.9,-1.8,-1.9,15.7,0.4,
O=C(NCc1ccccc1)c1cccc(S(=O)(=O)N2CCCCC2)c1,3.8,-2.1,2.0,3.7,3.0,/,/,
Cc1cccc(NC(=O)CC2Nc3cccc4cccc(c34)NC2=O)c1 (centres undefined),70.6*,1.2,0.3,23.6,1.7,17.0,12.1,
CCOC(=O)[C@]12CCC=C1N(Cc1cccc3ccccc13)C(=O)[C@H](CC(=O)NCCCN1CCCC1=O)C2,/,1.5,/,/,/,/,/,
N#Cc1ccc(S(=O)(=O)NCC2CCN(C(=O)C(=O)c3cc4ccccc4o3)CC2)cc1,/,3.7,/,/,/,/,/,
COc1ccc(N2C(=O)[C@@H]3[C@H](C2=O)[C@H]2C=CC=NN2[C@@H]3C(=O)Nc2ccc(Cl)cc2)cc1,-8.9,-5.5,0.4,12.9,-4.0,/,/,
